Measurements taken from ChEMBL document CHEMBL4350954, “Identification of Thienopyrimidine Scaffold as an Inhibitor of the ABC Transport Protein ABCC1 (MRP1) and Related Transporters Using a Combined Virtual Screening Approach” (J Med Chem, 2019).

Key:
[1] = target: T1, Multidrug resistance-associated protein 1 (Homo sapiens, UniProt P33527); test: (§1) Reversal of ABCC1 (unknown origin)-mediated multidrug resistance in MDCK2 cells co-expressing MRP1 (unknown origin) assessed as resistance factor by measuring [GI50(resistant cell line without or with compound)/ GI50(sensitive cell line)] at 10 uM incubated for 72 hrs by MTT assay (reference value: 7); type: cell-based
[2] = target: ABCC1 (MRP1) (Homo sapiens, UniProt P33527); test: Inhibition of ABCC1 in human H69AR cells at 10 uM preincubated for 30 mins followed by calcein-AM addition measured at 60 secs time interval by fluorescence assay relative to control; type: cell-based; conditions: probe calcein-AM
Outline: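 Calcein AM accumulation assay in H69AR small-cell lung cancer cells, which express only ABCC1. Inhibited efflux lets calcein AM build up intracellularly, where esterases cleave it to fluorescent calcein. The screen used 10 µM, scaled to a standard ABCC1 inhibitor at 10 µM as 100%. Hits reaching ≥20% inhibition (+SEM) went on to IC50 curves, constrained to that 100% maximum. Values are means of ≥3 independent experiments in duplicate ± SEM.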

[3] = target: T2, ABCG2 (BCRP) (Homo sapiens, UniProt Q9UNQ0); test: Inhibition of ABCG2 (unknown origin) expressed in MDCK2 cells co-expressing BCRP (unknown origin) assessed as effect on pheophorbide A accumulation at 10 uM pre-incubated for 20 mins followed by pheophorbide A addition and measured after 120 mins by flow cytometric analysis relative to Ko143; type: cell-based; conditions: probe pheophorbide A
T2 sequence (Q9UNQ0 whole entry): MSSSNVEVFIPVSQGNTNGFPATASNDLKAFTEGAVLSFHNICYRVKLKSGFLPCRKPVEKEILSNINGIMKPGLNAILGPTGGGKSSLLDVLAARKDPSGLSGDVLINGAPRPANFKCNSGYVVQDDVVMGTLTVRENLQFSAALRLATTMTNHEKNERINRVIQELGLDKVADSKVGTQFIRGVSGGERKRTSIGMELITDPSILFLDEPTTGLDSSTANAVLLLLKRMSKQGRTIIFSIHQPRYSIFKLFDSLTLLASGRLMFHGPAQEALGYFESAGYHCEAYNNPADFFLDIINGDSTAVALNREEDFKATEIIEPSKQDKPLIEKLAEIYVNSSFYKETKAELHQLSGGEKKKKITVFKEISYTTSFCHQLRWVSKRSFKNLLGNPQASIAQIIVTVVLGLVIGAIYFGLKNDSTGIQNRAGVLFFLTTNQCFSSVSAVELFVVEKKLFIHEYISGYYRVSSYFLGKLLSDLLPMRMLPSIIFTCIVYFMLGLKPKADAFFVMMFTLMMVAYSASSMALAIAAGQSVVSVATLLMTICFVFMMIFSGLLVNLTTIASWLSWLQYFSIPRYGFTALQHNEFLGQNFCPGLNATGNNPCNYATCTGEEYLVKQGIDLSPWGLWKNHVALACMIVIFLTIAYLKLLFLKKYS
Outline: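 Pheophorbide A accumulation assay in ABCG2-transfected MDCK II BCRP cells. Ko143 at 10 µM set 100% and no compound set 0%. Screening was at 10 µM; compounds reaching >20% (+SEM) got IC50 curves constrained to the Ko143 maximum at 10 µM. Values are reported as mean ± SEM.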

[4] = Growth inhibition of MDCK2 cells co-expressing MRP1 (unknown origin) incubated for 72 hrs by MTT assay; type: cell-based, Canis lupus familiaris, MDCK-II; conditions: dog
Outline: (§2)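 MTT-based cytotoxicity assay giving GI50 of the compound alone in each listed parental, selected or transfected cell line.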

[5] = target: T1, Multidrug resistance-associated protein 1; test: Reversal of ABCC1-mediated multidrug resistance in human H69AR cells assessed as resistance factor by measuring [GI50(resistant cell line without or with compound)/ GI50(sensitive cell line)] at 5 uM incubated for 72 hrs by MTT assay (reference value: 8.2); type: cell-based
[6] = target: T3, Broad substrate specificity ATP-binding cassette transporter ABCG2 (Homo sapiens, UniProt Q9UNQ0); test: as §1, with “ABCG2” for “ABCC1”, “BCRP” for “MRP1”, “0.5” for “10”, “27)” for “7)”; type: cell-based
T3 sequence (Q9UNQ0 whole entry): T2 sequence (Q9UNQ0 whole entry)

[7] = target: T4, ATP-dependent translocase ABCB1 (Homo sapiens, UniProt P08183); test: as §1, with “ABCB1” for “ABCC1”, “MDR1” for “MRP1”, “0.5” for “10”, “17)” for “7)”; type: cell-based
Outline: (§3)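 MDR reversal assay with daunorubicin at 10 nM–10 µM, alone or with test compound at 0.5, 1, 5 or 10 µM. Resistant cells were ABCB1-overexpressing A2780/ADR or MDCK II MDR1, with sensitive A2780 or MDCK II cells as comparators. Resistance factor = resistant GI50 / sensitive GI50. EC50 was derived from resistance factors versus modulator concentration. Values are from ≥3 experiments in duplicate ± SEM.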

[8] = Growth inhibition of MDCK2 cells co-expressing MDR1 (unknown origin) incubated for 72 hrs by MTT assay; type: ADME, cell-based, Canis lupus familiaris, MDCK-II; conditions: dog; outline: as §2
[9] = system: ABCG2 (BCRP); test: Therapeutic index, ratio of GI50 for MDCK2 cells co-expressing BCRP (unknown origin) to IC50 for ABCG2 (unknown origin) expressed in MDCK2 cells co-expressing BCRP (unknown origin); type: toxicity, cell-based; conditions: dog, read-out: TI
Outline: (§4)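 Therapeutic ratio = GI50 from the MTT cytotoxicity assay / IC50 from the inhibition assay in the same cell line. The cell lines were H69AR (calcein AM, ABCC1), A2780/ADR (calcein AM, ABCB1) and MDCK II BCRP (pheophorbide A, ABCG2).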

[10] = Growth inhibition of human H69AR cells incubated for 72 hrs by MTT assay; outline: as §2
[11] = target: T4, ATP-dependent translocase ABCB1; test: Reversal of ABCB1-mediated multidrug resistance in human A2780/ADR cells assessed as resistance factor by measuring [GI50(resistant cell line without or with compound)/ GI50(sensitive cell line)] at 10 uM incubated for 72 hrs by MTT assay (reference value: 49); type: cell-based; outline: as §3
[12] = target: T1, Multidrug resistance-associated protein 1; test: Competitive inhibition of ABCC1-mediated calcein-AM transport in human H69AR cells at 0.316 to 1.78 uM by Lineweaver-Burk plot analysis; type: cell-based
Outline: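 Kinetic study of calcein AM transport by Lineweaver-Burk analysis. ABCC1 was studied in H69AR cells with calcein AM at 0.25, 0.3, 0.45, 0.6 and 0.8 µM and inhibitor at 0.316, 0.562, 1.00 and 1.78 µM plus a zero control. ABCB1 was studied in A2780/ADR cells with calcein AM at 0.2–0.8 µM and inhibitor at 0.056, 0.100, 0.178 and 0.316 µM plus a zero control.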

[13] = system: ABCC1 (MRP1); test: Therapeutic index, ratio of GI50 for human H69AR cells to IC50 for ABCC1 in human H69AR cells; type: toxicity, cell-based; conditions: read-out: TI; outline: as §4
[14] = target: T1, Multidrug resistance-associated protein 1; test: as §1, with “1” for “10”; type: cell-based
[15] = Growth inhibition of human A2780 cells incubated for 72 hrs by MTT assay; type: cell-based; outline: as §2
[16] = target: T4, ATP-dependent translocase ABCB1; test: Reversal of ABCB1-mediated multidrug resistance in human A2780/ADR cells assessed as resistance factor by measuring [GI50(resistant cell line without or with compound)/ GI50(sensitive cell line)] at 1 uM incubated for 72 hrs by MTT assay (reference value: 49); type: cell-based; outline: as §3

T1 sequence (P33527 whole entry): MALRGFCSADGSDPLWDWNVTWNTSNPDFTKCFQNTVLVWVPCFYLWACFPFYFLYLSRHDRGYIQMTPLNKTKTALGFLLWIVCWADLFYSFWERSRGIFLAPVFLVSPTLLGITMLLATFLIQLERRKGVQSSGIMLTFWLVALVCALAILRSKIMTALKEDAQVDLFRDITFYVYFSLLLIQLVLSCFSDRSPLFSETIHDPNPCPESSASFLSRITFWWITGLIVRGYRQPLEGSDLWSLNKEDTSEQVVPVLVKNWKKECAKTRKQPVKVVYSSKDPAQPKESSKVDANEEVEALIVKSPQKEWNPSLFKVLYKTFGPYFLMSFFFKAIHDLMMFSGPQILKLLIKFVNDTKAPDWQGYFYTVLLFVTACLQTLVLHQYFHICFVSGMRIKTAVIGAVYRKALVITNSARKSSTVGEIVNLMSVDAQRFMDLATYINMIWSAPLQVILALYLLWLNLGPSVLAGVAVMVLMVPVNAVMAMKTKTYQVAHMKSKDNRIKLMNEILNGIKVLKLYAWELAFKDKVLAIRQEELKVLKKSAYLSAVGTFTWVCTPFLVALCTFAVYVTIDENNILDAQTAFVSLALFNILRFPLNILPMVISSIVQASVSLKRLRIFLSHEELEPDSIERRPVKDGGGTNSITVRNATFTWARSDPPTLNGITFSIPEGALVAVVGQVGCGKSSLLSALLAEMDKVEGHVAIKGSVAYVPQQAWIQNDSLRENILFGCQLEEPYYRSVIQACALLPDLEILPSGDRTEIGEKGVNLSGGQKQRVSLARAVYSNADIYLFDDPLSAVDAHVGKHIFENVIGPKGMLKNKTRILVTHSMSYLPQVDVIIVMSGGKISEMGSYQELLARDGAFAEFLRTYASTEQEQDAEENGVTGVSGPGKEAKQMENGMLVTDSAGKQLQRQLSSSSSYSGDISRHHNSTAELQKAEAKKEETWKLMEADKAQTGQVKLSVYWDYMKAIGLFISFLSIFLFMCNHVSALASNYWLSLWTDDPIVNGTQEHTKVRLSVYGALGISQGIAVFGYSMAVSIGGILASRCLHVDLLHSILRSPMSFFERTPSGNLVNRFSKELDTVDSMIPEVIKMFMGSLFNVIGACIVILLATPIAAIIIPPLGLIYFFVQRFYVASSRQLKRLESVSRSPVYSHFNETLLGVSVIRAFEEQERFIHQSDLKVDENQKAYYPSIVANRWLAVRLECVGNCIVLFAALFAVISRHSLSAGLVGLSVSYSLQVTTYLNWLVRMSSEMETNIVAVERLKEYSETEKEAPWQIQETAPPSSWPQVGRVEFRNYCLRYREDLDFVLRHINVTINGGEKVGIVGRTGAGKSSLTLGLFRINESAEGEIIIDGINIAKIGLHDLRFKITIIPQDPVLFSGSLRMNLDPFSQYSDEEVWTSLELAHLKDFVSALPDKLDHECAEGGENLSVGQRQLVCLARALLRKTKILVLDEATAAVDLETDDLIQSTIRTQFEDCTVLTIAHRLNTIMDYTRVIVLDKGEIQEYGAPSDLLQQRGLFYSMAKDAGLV
T4 sequence (P08183 whole entry): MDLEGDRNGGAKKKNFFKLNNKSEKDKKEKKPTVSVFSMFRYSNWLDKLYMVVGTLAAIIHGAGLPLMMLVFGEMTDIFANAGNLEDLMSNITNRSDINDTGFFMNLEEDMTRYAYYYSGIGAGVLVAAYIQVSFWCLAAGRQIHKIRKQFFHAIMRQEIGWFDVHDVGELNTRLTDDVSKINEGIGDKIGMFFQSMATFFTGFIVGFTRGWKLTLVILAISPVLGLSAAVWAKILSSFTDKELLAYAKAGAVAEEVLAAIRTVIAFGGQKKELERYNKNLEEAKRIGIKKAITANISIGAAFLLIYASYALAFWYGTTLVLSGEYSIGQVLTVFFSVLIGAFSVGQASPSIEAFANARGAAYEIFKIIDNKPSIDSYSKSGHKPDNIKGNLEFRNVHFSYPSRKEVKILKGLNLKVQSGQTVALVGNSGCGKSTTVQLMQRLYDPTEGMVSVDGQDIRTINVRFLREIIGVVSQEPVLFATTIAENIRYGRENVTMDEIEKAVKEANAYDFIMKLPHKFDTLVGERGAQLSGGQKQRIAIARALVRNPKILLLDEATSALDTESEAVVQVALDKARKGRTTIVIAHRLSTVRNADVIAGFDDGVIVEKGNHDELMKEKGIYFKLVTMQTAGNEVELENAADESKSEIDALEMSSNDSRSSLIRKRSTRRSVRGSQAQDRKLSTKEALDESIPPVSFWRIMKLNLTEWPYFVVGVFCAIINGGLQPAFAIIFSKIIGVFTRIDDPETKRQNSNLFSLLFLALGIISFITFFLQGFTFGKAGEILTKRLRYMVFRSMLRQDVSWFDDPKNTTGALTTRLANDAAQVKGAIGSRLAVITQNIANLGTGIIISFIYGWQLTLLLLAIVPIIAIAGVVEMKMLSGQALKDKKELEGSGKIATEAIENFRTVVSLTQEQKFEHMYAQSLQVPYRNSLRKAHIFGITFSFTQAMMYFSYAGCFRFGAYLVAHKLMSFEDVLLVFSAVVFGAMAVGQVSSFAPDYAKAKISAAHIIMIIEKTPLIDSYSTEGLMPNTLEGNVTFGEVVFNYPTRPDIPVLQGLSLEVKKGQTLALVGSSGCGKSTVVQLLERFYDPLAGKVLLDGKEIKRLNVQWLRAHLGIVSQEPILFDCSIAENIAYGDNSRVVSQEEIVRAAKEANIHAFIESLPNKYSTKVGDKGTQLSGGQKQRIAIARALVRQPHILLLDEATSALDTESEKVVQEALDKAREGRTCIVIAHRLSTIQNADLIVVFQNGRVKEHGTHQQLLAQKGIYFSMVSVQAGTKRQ
ABCC1 (MRP1) (Homo sapiens, UniProt P33527), sequence (P33527 whole entry): as the sequence (P33527 whole entry) above

CC1CCc2c(sc3nc(-c4cccnc4)nc(N4CCN(C(C(N)=O)c5ccccc5)CC4)c23)C1 (stereo unspecified)
RatioGI50 [1]: 1.4 | inhibition at 1 min, 10 µM [2]: ≥ 20% | inhibition at 2 h, 10 µM [3]: ≥ 20% | GI50 at 72 h [4]: 42.4 µM | RatioGI50 [5]: 3.8 | RatioGI50 [6]: 21 | RatioGI50 [7]: 7.1 | GI50 at 72 h [8]: 25 µM | selectivity ratio [9]: 6.9 | GI50 at 72 h [10]: 56.9 µM | RatioGI50 [11]: 4.1 | inhibition (INH) [12]: Active | selectivity ratio [13]: 11.3 | RatioGI50 [14]: 3.4 | GI50 at 72 h [15]: 24.6 µM | RatioGI50 [16]: 20
